Results reported in ChEMBL document CHEMBL4007404, “Identification of High-Potency Human TLR8 and Dual TLR7/TLR8 Agonists in Pyrimidine-2,4-diamines” (J Med Chem, 2017).
Calls of active or inactive are those of the source.

Key:
[1] = target: T1, Toll-like receptor 8 (Homo sapiens) (UniProt Q9NR97); experiment: Agonist activity at TLR8 in human whole blood assessed as induction of TNF-alpha/IL-1beta by measuring increase in secreted alkaline phosphatase level pretreated for 24 hrs followed by HEK-TNF-alpha/IL-1beta reporter cell addition after 24 hrs by spectrophotometric method
T1 sequence (whole entry): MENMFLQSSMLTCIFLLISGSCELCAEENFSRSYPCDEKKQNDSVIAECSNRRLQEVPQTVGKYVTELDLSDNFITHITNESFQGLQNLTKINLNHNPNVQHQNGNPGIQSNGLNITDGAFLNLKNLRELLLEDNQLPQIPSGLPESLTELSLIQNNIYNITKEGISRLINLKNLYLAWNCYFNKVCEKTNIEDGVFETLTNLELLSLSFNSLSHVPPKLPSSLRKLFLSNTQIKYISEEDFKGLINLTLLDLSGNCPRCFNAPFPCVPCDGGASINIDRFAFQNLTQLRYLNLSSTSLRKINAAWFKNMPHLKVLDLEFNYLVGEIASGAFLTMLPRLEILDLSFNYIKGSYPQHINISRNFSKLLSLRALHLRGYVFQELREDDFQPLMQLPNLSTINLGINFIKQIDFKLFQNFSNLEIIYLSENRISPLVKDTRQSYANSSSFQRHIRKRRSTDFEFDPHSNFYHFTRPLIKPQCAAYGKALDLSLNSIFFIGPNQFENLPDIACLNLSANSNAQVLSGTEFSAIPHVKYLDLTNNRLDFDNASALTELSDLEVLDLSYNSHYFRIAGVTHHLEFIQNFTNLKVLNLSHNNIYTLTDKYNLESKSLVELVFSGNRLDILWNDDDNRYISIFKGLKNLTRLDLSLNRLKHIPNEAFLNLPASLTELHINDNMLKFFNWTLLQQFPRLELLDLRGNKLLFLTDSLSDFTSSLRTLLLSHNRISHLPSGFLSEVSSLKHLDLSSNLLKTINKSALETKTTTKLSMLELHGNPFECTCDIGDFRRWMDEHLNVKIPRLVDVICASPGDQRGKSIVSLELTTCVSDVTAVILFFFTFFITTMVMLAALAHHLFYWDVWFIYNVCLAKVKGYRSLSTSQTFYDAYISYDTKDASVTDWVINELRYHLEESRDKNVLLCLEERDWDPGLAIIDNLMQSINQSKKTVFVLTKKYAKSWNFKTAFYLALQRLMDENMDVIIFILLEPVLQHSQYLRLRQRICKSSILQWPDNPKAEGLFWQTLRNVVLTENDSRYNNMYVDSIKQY
Method in brief: (§1)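 Heparinized human whole blood, diluted 1:2 in RPMI with 10% FBS, was incubated with serial compound dilutions at 37°C for 24 h. Supernatant was moved by liquid handler onto HEK-IFNα/β, HEK-IFNγ or HEK-TNFα/IL-1β reporter cells (1x10⁶ cells/mL, DMEM with 10% FBS) for 24 h at 37°C. Plates were washed and given detection medium for 16 h, then sAP read at 620 nm. Calibration used serum spiked with IFN-α, IFN-γ or TNF-α.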

[2] = target: T1, Toll-like receptor 8 (Homo sapiens); experiment: Agonist activity at TLR8 in human whole blood assessed as induction of IFN-gamma by measuring increase in secreted alkaline phosphatase level pretreated for 24 hrs followed by HEK-IFN-gamma reporter cell addition after 24 hrs by spectrophotometric method; method in brief: as §1
[3] = target: T2, Toll-like receptor 7 (Homo sapiens) (UniProt Q9NYK1); experiment: Agonist activity at TLR7 in human whole blood assessed as induction of IFN-alpha/beta by measuring increase in secreted alkaline phosphatase level pretreated for 24 hrs followed by HEK-IFN-alpha/beta reporter cell addition after 24 hrs by spectrophotometric method; method in brief: as §1
T2 sequence (whole entry): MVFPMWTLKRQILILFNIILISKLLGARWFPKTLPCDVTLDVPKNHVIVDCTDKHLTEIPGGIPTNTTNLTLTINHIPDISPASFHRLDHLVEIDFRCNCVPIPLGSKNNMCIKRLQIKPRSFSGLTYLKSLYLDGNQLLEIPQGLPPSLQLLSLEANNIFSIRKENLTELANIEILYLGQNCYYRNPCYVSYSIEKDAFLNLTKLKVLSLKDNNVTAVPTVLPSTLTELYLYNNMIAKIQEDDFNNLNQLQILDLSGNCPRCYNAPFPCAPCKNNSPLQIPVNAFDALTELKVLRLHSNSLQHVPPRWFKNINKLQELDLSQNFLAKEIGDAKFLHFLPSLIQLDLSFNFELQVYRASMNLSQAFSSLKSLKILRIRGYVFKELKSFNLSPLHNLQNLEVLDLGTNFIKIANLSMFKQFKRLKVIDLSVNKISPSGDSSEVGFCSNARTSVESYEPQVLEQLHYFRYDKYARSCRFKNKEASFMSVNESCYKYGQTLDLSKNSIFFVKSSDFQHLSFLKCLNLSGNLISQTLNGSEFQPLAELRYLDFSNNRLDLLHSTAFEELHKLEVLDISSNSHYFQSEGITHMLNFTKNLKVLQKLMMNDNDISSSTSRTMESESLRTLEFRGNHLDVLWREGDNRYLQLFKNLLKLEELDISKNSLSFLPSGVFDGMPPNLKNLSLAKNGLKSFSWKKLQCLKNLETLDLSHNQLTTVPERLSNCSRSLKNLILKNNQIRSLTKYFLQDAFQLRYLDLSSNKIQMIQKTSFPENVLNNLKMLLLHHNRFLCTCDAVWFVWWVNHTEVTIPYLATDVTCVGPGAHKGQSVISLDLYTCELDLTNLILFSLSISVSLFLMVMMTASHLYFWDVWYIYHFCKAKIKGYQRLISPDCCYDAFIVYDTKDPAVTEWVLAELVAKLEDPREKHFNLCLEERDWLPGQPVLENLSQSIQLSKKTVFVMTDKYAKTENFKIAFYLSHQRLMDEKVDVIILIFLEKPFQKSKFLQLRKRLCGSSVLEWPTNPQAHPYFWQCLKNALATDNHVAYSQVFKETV

[4] = target: T2, Toll-like receptor 7 (Homo sapiens); experiment: Agonist activity at TLR7 in human plasmacytoid dendritic cells assessed as upregulation of CD80 expression after 16 hrs by efluor 780 dye based flow cytometry
Method in brief: (§2)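 Human PBMCs were incubated with serial compound dilutions at 37 °C for 16 h, with DMSO controls. Cells were stained with eFluor780 viability dye, then lineage and DC antibodies plus CD80 PE, and fixed. 250,000 gated events were acquired. pDCs were gated as Live Lin⁻ CD123⁺ CD303⁺ CD304⁺ HLA-DR⁺. cDCs were gated as Lin⁻ CD1c⁺ CD141⁻ CD11c⁺ HLA-DR⁺ or Lin⁻ CD141⁺ CD1c⁻ HLA-DR⁺. Median fluorescence intensity was quantified.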

[5] = target: T1, Toll-like receptor 8 (Homo sapiens); experiment: Agonist activity at TLR8 in human […] conventional dendritic cells assessed as upregulation of CD80 expression after 16 hrs by efluor 780 dye based flow cytometry; method in brief: as §2
[6] = target: T1, Toll-like receptor 8 (Homo sapiens); experiment: Agonist activity at TLR8 in human CD141 positive conventional dendritic cells assessed as upregulation of CD80 expression after 16 hrs by efluor 780 dye based flow cytometry; method in brief: as §2

Measured: Activity

CCCCNc1nc(N)nc(C)c1CCCN1CCOCC1
active: all assays above
